Measured values published in PMC10590554 (Drug Design, Development and Therapy, 2023).
Several values for one entry are separate records, joined by “and”; a condition that tells them apart may be missing. Equal values may be shown once. Read-outs that look alike come from different tables or passages of the source.

How the values were obtained:
[1] = with flavoured water; cited from earlier work
CYP3A4 = conditions: human microsomes and cDNA expressed human CYP enzymes; cited from earlier work
[2] = assay type: in vivo, Sprague-Dawley rats; conditions: rats
Outline: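 Male Sprague-Dawley rats (220–260 g), acclimatised one week, fasted 12 h with free water, n=7/group. Single dose of vehicle (0.5% CMC-Na), simvastatin 2 mg/kg or itraconazole 15 mg/kg, then erlotinib 12 mg/kg in 0.5% CMC-Na by oral gavage 30 min later. Tail-vein blood taken into heparin at 0–24 h; plasma assayed by UPLC-MS/MS with tinidazole IS. Mean ± SD; ANOVA with Dunnett; Tmax by Wilcoxon signed-rank.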

[3] = cited from earlier work
[4] = Stability of erlotinib in rat plasma; assay type: in vitro ADME; conditions: various storage conditions, QC 8 and 800 ng/mL
Outline: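 Blank rat plasma spiked with erlotinib QC at 8 and 800 ng/mL, five replicates per level. Held at room temperature 4 h, at −80°C for 60 days, or through 3 freeze-thaw cycles; processed samples held 4°C 24 h. Acetonitrile-tinidazole protein precipitation, then UPLC-MS/MS against a 5–1000 ng/mL 1/x²-weighted curve. Accuracy taken as measured/theoretical concentration ×100%.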

[5] = with ketoconazole (CYP3A4 inhibitor); cited from earlier work
[6] = after oral administration; cited from earlier work
[7] = co-administration with itraconazole; cited from earlier work
[8] = with itraconazole, humans; cited from earlier work
[9] = with itraconazole, rats; cited from earlier work
[10] = itraconazole group vs erlotinib alone group, P<0.05
[11] = itraconazole group vs erlotinib alone group, not significant
[12] = simvastatin group vs erlotinib alone group, P>0.05

## C#Cc1cccc(Nc2ncnc3cc(OCCOC)c(OCCOC)cc23)c1 [Erlotinib, erlotinib]
[1]
  increase of AUC of erlotinib: 200%
  increase of Cmax of erlotinib: 95%
CYP3A4
  share of metabolism by CYP3A4: 70%
[2]; 15 mg/kg itraconazole with 12 mg/kg erlotinib vs erlotinib alone, P<0.05
  increase of AUC: 32.3%
[2]; [10]
  decrease of CL/F: ~24.24% and 24.2%
  increase of AUC0-t: approximately 32.32%
  increase of AUC0-∞: ~32.29%
  increase of Cmax: ~33.54% and 33.5%
[2]; [11]
  decrease of Vz/F: approximately 19.30%
  increase of t1/2: ~5.33%
[2]; itraconazole group, P<0.05
  AUC0-t, fold higher than erlotinib alone group: approximately 1.32 fold
  AUC0-∞, fold higher than erlotinib alone group: approximately 1.32 fold
  Cmax, fold higher than erlotinib alone group: ~1.34 fold
[2]; [12]
  decrease of CL/F: approximately 6.06%
  increase of AUC0-∞: ~9.50%
  increase of Cmax: ~3.80%
  increase of Vz/F: ~1.16%
  increase of t1/2: ~7.56%
[3]; combined with tamoxifen vs single administration
  reduction of AUC of erlotinib: 54%
[4]
  Accuracy over all stability conditions: 87.56–112.17%
[5]
  increase of AUC of erlotinib: 86%
  increase of Cmax of erlotinib: 102%
[6]
  eliminated via urine and feces route: 91%

## N#CC1(c2ccc(NC(=O)c3cccnc3NCc3ccncc3)cc2)CCCC1 [apatinib]
[7]
  reduction of CL/F of apatinib: 40%

## CCc1nc(C(N)=O)c(Nc2ccc(N3CCC(N4CCN(C)CC4)CC3)c(OC)c2)nc1NC1CCOCC1 [gilteritinib]
[8]
  increase of exposure of gilteritinib: 2.2 fold
[9]
  increase of exposure of gilteritinib: 1.4 fold

## CC/C(=C(\c1ccccc1)c1ccc(OCCN(C)C)cc1)c1ccccc1 [tamoxifen]
[3]; combined with erlotinib vs single administration
  increase of Cmax of tamoxifen: 46%
